Experimental data taken from ChEMBL document CHEMBL1154855 (Eur J Med Chem, 2010).

How the values were obtained:
HEL [1] = experiment: (§1) Cytotoxicity against Herpes simplex virus 2 G infected HEL cells by trypan blue exclusion method; assay type: cell-based; settings: human, hel
How it was run: (§2)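 Uninfected confluent cultures were run in parallel with the infected cultures. Medium was replaced by 1 ml maintenance medium with serial compound concentrations; cell controls received no compound. Cultures were incubated at 37 °C. After 2 and 7 days, compound was withdrawn and viability was determined by trypan blue exclusion.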

HEL [2] = experiment: (§3) Cytotoxicity against Herpes simplex virus 1 KOS infected HEL cells by trypan blue exclusion method; assay type: cell-based; settings: human, hel; how it was run: as §2
HEL [3] = experiment: (§4) Cytotoxicity against VSV infected HEL cells by trypan blue exclusion method; assay type: cell-based; settings: human, hel; how it was run: as §2
HEL [4] = experiment: Cytotoxicity against acyclovir-sensitive Herpes simplex virus 1 KOS infected HEL cells by trypan blue exclusion method; assay type: cell-based; settings: human; how it was run: as §2
[5] = tested on: Vesicular stomatitis virus; experiment: Antiviral activity against VSV infected in HEL cells assessed as protection from virus-induced cytopathogenicity after 1 to 2 days by MTT assay; assay type: functional, organism-based
HEL [6] = experiment: (§5) Cytotoxicity against Vaccinia virus infected HEL cells by trypan blue exclusion method; assay type: cell-based; settings: human, hel; how it was run: as §2
Feline coronavirus = experiment: Antiviral activity against Feline coronavirus infected in cat CRFK cells assessed as protection from virus-induced cytopathogenicity by MTT assay; assay type: functional, organism-based; settings: Alphacoronavirus 1, CRFK
[7] = tested on: Respiratory syncytial virus; experiment: Antiviral activity against Respiratory syncytial virus infected in human HeLa cells assessed as protection from virus-induced cytopathogenicity after 4 days by MTT assay; assay type: functional, organism-based; settings: 96 h
[8] = tested on: Mammalian orthoreovirus 1; experiment: Antiviral activity against Reovirus 1 infected in african green monkey Vero cells assessed as protection from virus-induced cytopathogenicity after 6 to 7 days by MTT assay; assay type: functional, organism-based; settings: Mammalian orthoreovirus 1, Vero
Human respirovirus 3 = experiment: Antiviral activity against PIV 3 infected in african green monkey Vero cells assessed as protection from virus-induced cytopathogenicity after 6 to 7 days by MTT assay; assay type: functional, organism-based; settings: Human respirovirus 3, Vero
Human alphaherpesvirus 2 = experiment: Antiviral activity against Herpes simplex virus 2 G infected in HEL cells assessed as protection from virus-induced cytopathogenicity after 2 to 3 days by MTT assay; assay type: functional, organism-based; settings: Human alphaherpesvirus 2, strain G
Sindbis virus = experiment: Antiviral activity against Sindbis virus infected in african green monkey Vero cells assessed as protection from virus-induced cytopathogenicity after 2 to 3 days by MTT assay; assay type: functional, organism-based
Punta Toro virus = experiment: Antiviral activity against Punta Toro virus infected in african green monkey Vero cells assessed as protection from virus-induced cytopathogenicity by MTT assay; assay type: functional, organism-based
Influenza A virus [9] = experiment: Antiviral activity against Influenza A virus H3N2 infected in MDCK cells assessed as protection from virus-induced cytopathogenicity after 6 to 7 days by MTT assay; assay type: functional, organism-based
Influenza A virus [10] = experiment: Antiviral activity against Influenza A virus H1N1 infected in MDCK cells assessed as protection from virus-induced cytopathogenicity after 6 to 7 days by MTT assay; assay type: functional, organism-based
[11] = Cytotoxicity against HIV1 3B-infected human MT4 cells by MTT assay; assay type: cell-based; settings: MT4 cells infected with HIV-1 3B
How it was run: (§6)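 MT-4 cells (3 × 10^4 per well) were cultured in microdilution trays with various concentrations of compound, then incubated 5 days at 37 °C, and viable cell number was read by MTT.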

[12] = tested on: Human immunodeficiency virus 2; experiment: Antiviral activity against HIV2 ROD infected in human MT4 cells assessed as protection from virus-induced cytopathogenicity after 5 days by MTT assay; assay type: functional, organism-based; settings: Human immunodeficiency virus 2, ISOLATE ROD, MT4, 120 h
How it was run: (§7)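 MT-4 cells at 3 × 10^4 per well were infected with HIV (IIIB or ROD) at 50% cell culture infective doses. Graded compound concentrations were added immediately after infection. Plates were incubated for 5 days at 37 °C and viable cells were counted by MTT.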

[13] = tested on: Human immunodeficiency virus 1; experiment: Antiviral activity against HIV1 3B-infected in human MT4 cells assessed as protection from virus-induced cytopathogenicity after 5 days by MTT assay; assay type: functional, organism-based; settings: Human immunodeficiency virus 1, 3B, MT4, 120 h; how it was run: as §7
[14] = tested on: Vesicular stomatitis virus; experiment: Antiviral activity against VSV infected in human HeLa cells assessed as protection from virus-induced cytopathogenicity after 1 to 2 days by MTT assay; assay type: functional, organism-based
[15] = Cytotoxicity against HIV2 ROD infected human MT4 cells by MTT assay; assay type: cell-based; settings: MT4 cells infected with HIV-2 ROD; how it was run: as §6
Influenza B virus = experiment: Antiviral activity against Influenza B virus infected in MDCK cells assessed as protection from virus-induced cytopathogenicity after 6 to 7 days by MTT assay; assay type: functional, organism-based
Proteus mirabilis = experiment: Antibacterial activity against Proteus mirabilis after 24 hrs by broth microdilution method; assay type: functional
How it was run: (§8)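 Clinical isolates. Each dilution received 100 μl of 0.5 McFarland fresh culture. Solvent (DMSO), growth and standard controls were included. Tubes were incubated at 37 °C for 24 h. MIC is the highest dilution showing no turbidity. Tests were run in triplicate, with at least two repetitions.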

Escherichia coli = experiment: Antibacterial activity against Escherichia coli after 24 hrs by broth microdilution method; assay type: functional; how it was run: as §8
Klebsiella pneumoniae = experiment: Antibacterial activity against Klebsiella pneumoniae after 24 hrs by broth microdilution method; assay type: functional; how it was run: as §8
Streptococcus viridans = experiment: Antibacterial activity against Streptococcus viridans after 24 hrs by broth microdilution method; assay type: functional; how it was run: as §8
[16] = as §1; assay type: cell-based; settings: human, HEL cells infected with herpes simplex virus 2 G; how it was run: as §2
[17] = Cytotoxicity against Feline herpesvirus infected cat CRFK cells by trypan blue exclusion method; assay type: cell-based, Felis catus; settings: CRFK cells infected with feline herpesvirus; how it was run: as §2
[18] = as §3; assay type: cell-based; settings: human, HEL cells infected with herpes simplex virus 1 KOS; how it was run: as §2
[19] = as §4; assay type: cell-based; settings: human, HEL cells infected with VSV; how it was run: as §2
[20] = Cytotoxicity against Feline coronavirus infected cat CRFK cells by trypan blue exclusion method; assay type: cell-based, Felis catus; settings: CRFK cells infected with feline coronavirus; how it was run: as §2
[21] = as §5; assay type: cell-based; settings: human, HEL cells infected with vaccinia virus; how it was run: as §2
Felid alphaherpesvirus 1 = experiment: Antiviral activity against Feline herpesvirus infected in cat CRFK cells assessed as protection from virus-induced cytopathogenicity by MTT assay; assay type: functional, organism-based; settings: Felid alphaherpesvirus 1, CRFK

O=c1[nH]c(=O)n([C@H]2C[C@H](O)[C@@H](CO)O2)cc1/C=C/Br [BRIVUDINE]
> 250000 nM: CC50 (HEL [1]) | CC50 (HEL [2]) | CC50 (HEL [3]) | CC50 (HEL [4]) | EC50 [5] | CC50 (HEL [6])

CCCCCCCCCC(=O)Oc1ccc(/C=C/C(=O)CC(=O)/C=C/c2ccc(OC(=O)CCCCCCCCC)c(OC)c2)cc1OC
> 81 nM: CC50 [11]
> 29 nM: EC50 (Feline coronavirus)
79 nM: IC50 [12]
> 147 nM: EC50 [7] | EC50 [8] | EC50 (Human respirovirus 3) | EC50 (Human alphaherpesvirus 2) | EC50 (Sindbis virus) | EC50 (Punta Toro virus) | EC50 (Influenza A virus [9]) | EC50 (Influenza A virus [10]) | EC50 (Influenza B virus) | EC50 [5]
81 nM: IC50 [13]
> 79 nM: CC50 [15]
147 nM: EC50 [14]

CCCCCCCCCCCCCCCC(=O)Oc1ccc(/C=C/C(=O)CC(=O)/C=C/c2ccc(OC(=O)CCCCCCCCCCCCCCC)c(OC)c2)cc1OC
0.53 µM: MIC (Proteus mirabilis; Proteus mirabilis, 24 h, read-out: MIC) | MIC (Escherichia coli; Escherichia coli, 24 h, read-out: MIC) | MIC (Klebsiella pneumoniae; Klebsiella pneumoniae, 24 h, read-out: MIC)

GENTAMICIN SULFATE
> 1.73 µM: MIC (Streptococcus viridans) | MIC (Proteus mirabilis) | MIC (Escherichia coli) | MIC (Klebsiella pneumoniae)

Nc1nc2c(ncn2COC(CO)CO)c(=O)[nH]1 [GANCICLOVIR]
2600 nM: EC50 (Felid alphaherpesvirus 1)
> 100000 nM: CC50 [16] | EC50 (Feline coronavirus) | CC50 [17] | CC50 [18] | CC50 [19] | EC50 [5] | CC50 [20] | CC50 [21]
